Our source for the inhibition and IC50 values is ChEMBL document CHEMBL1154675, “Identification of death-associated protein kinases inhibitors using structure-based virtual screening” (J Med Chem, 2009).

Calls of active or inactive are those of the source. The calls are words filed in the database; no cut-off is given here.

Usually inhibition stands for the relative decrease from the control value, in per cent. For orientation: IC50 means the concentration at which inhibition is half-maximal. A low value points to inhibition by little substance.

The target in assay [1] is T1, Death-associated protein kinase 3 (Homo sapiens, UniProt O43293). In words: Inhibition of DAPK3 at 10 uM. An outline of the steps:
(§1)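 Single-concentration screen of recombinant DAPK3 in the standard Z'-LYTE Ser/Thr 13 peptide reaction: peptide substrate and ATP in 50 mM HEPES pH 7.4, 10 mM MgCl2, 0.01% Brij-35, 0.5% DMSO. Percent inhibition of enzyme activity was read at the stated final compound concentration.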
Target sequence in this assay (O43293 whole entry, looked up): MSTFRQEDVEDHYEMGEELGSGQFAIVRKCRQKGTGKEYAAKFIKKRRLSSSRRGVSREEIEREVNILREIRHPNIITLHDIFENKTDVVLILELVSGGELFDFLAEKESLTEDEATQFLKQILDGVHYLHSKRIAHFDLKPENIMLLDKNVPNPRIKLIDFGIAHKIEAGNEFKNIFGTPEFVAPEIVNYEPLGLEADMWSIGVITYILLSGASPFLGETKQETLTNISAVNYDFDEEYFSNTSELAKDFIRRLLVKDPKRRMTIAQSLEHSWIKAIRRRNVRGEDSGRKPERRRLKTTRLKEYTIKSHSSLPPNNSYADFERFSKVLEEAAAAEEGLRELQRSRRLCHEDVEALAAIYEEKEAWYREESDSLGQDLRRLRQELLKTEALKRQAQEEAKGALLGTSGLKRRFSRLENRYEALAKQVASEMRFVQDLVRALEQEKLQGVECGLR

In assay [2] the target is T1, Death-associated protein kinase 3. Nature of the assay: Inhibition of DAPK3 at 1 uM. A digest of the protocol: as §1
Target sequence in this assay (O43293 whole entry, looked up): as above
Assay [3] has as its target Insulin receptor (Homo sapiens) (UniProt P06213). Nature of the assay: Inhibition of INSR at 10 uM.
The target of assay [4] is RAC-beta serine/threonine-protein kinase (Homo sapiens) (UniProt P31751). Nature of the assay: Inhibition of AKT2 at 10 uM.
Assay [5] has as its target Mitogen-activated protein kinase kinase kinase kinase 4 (Homo sapiens) (UniProt O95819). Nature of the assay: Inhibition of HGK at 10 uM.
In assay [6] the target is Tyrosine-protein kinase Lck (Homo sapiens) (UniProt P06239). Nature of the assay: Inhibition of LCK at 10 uM. A digest of the protocol: (§2)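 Selectivity panel run with ProfilerPro kinase kits following the kit protocol. Activity against each kinase was reported as an IC50 range: below 1 μM, between 1 and 10 μM, or above 10 μM.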
The target of assay [7] is Receptor-type tyrosine-protein kinase FLT3 (Homo sapiens) (UniProt P36888). Nature of the assay: Inhibition of FLT3 at 10 uM.
For assay [8], the target named is Fibroblast growth factor receptor 1 (Homo sapiens, UniProt P11362). Nature of the assay: Inhibition of FGFR1. A digest of the protocol: as §2
The target in assay [9] is Vascular endothelial growth factor receptor 2 (Homo sapiens, UniProt P35968). Nature of the assay: Inhibition of KDR. An outline of the steps: as §2
In assay [10] the target is T1, Death-associated protein kinase 3. Nature of the assay: Inhibition of DAPK3. A digest of the protocol:
(§3)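 IC50 runs used the Z'-LYTE Ser/Thr 13 peptide format. Human recombinant DAPK1 was at 2.6 μg/mL final; DAPK3 was recombinant. Each kinase was incubated with 10 μM ATP and a range of inhibitor concentrations in 50 mM HEPES pH 7.4, 10 mM MgCl2, 0.01% Brij-35, 0.5% DMSO, with peptide substrate.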
Target sequence in this assay (O43293 whole entry): as the sequence (O43293 whole entry, looked up) above

Assay [11] addresses Dual specificity tyrosine-phosphorylation-regulated kinase 1A (Homo sapiens, UniProt Q13627). Nature of the assay: Inhibition of […]. An outline of the steps:
as §2

Assay [12] in a line: Inhibition of p70S6K. A digest of the protocol:
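Selectivity panel of kinases run with a commercial profiling kit according to the kit protocol. Inhibition is reported only as IC50 bands: below 1 μM, 1–10 μM, or above 10 μM.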

The target of assay [13] is Serine/threonine-protein kinase PAK 2 (Homo sapiens) (UniProt Q13177). Nature of the assay: Inhibition of PAK2 at 10 uM.
In assay [14] the target is Death-associated protein kinase 1 (Homo sapiens, UniProt P53355). In words: Inhibition of DAPK1. A digest of the protocol:
as §3

Assay [15] has as its target Calcium/calmodulin-dependent protein kinase type IV (Homo sapiens) (UniProt Q16566). Nature of the assay: Inhibition of CAMK4 at 10 uM. An outline of the steps: as §2
The nature of assay [16]: Inhibition of CAMK2 at 10 uM.
Assay [17] concerns the target Tyrosine-protein kinase ABL1 (Homo sapiens) (UniProt P00519). In words: Inhibition of ABL at 10 uM.
The target of assay [18] is Serine/threonine-protein kinase D2 (Homo sapiens) (UniProt Q9BZL6). In words: Inhibition of PKD2 at 10 uM.
The target of assay [19] is Serine/threonine-protein kinase pim-2 (Homo sapiens) (UniProt Q9P1W9). In words: Inhibition of PIM2 at 10 uM.
Assay [20] has as its target Protein kinase C zeta type (Homo sapiens) (UniProt Q05513). In words: Inhibition of PKCzeta at 10 uM.
Assay [21] has as its target Cyclin-dependent kinase 2 (Homo sapiens) (UniProt P24941). Nature of the assay: Inhibition of CDK2 at 10 uM. A digest of the protocol: as §2
The target of assay [22] is Tyrosine-protein kinase BTK (Homo sapiens) (UniProt Q06187). In words: Inhibition of BTK at 10 uM. An outline of the steps: as §2
The target of assay [23] is Rho-associated protein kinase 2 (Homo sapiens) (UniProt O75116). Nature of the assay: Inhibition of ROCK2 at 10 uM.
Assay [24] has as its target Ribosomal protein S6 kinase alpha-1 (Homo sapiens) (UniProt Q15418). In words: Inhibition of RSK1 at 10 uM. An outline of the steps: as §2
Assay [25] has as its target Serine/threonine-protein kinase MARK1 (Homo sapiens) (UniProt Q9P0L2). In words: Inhibition of MARK1 at 10 uM.
In assay [26] the target is Mitogen-activated protein kinase 3 (Homo sapiens) (UniProt P27361). In words: Inhibition of Erk1 at 10 uM.
For assay [27], the target named is Serine/threonine-protein kinase Chk1 (Homo sapiens) (UniProt O14757). In words: Inhibition of CHK1 at 10 uM. A digest of the protocol: as §2
For assay [28], the target named is Glycogen synthase kinase-3 beta (Homo sapiens) (UniProt P49841). Nature of the assay: Inhibition of GSK3-beta at 10 uM.
Assay [29] concerns the target Protein kinase C beta type (Homo sapiens) (UniProt P05771). In words: Inhibition of PKCbeta2 at 10 uM.
In assay [30] the target is Mitogen-activated protein kinase 14 (Homo sapiens) (UniProt Q16539). In words: Inhibition of p38alpha at 10 uM.
The target in assay [31] is Aurora kinase A (Homo sapiens) (UniProt O14965). In words: Inhibition of AurA at 10 uM.
In assay [32] the target is Mitogen-activated protein kinase 1 (Homo sapiens, UniProt P28482). In words: Inhibition of Erk2. A digest of the protocol:
as §2

For assay [33], the target named is Ribosomal protein S6 kinase alpha-5 (Homo sapiens) (UniProt O75582). Nature of the assay: Inhibition of MSK1 at 10 uM. A digest of the protocol: as §2
For assay [34], the target named is RAC-alpha serine/threonine-protein kinase (Homo sapiens) (UniProt P31749). Nature of the assay: Inhibition of AKT1 at 10 uM.
Assay [35] addresses Hepatocyte growth factor receptor (Homo sapiens) (UniProt P08581). Nature of the assay: Inhibition of MET at 10 uM. A digest of the protocol:
as §2

The nature of assay [36]: Inhibition of PKA at 10 uM.
The target of assay [37] is Tyrosine-protein kinase Lyn (Homo sapiens) (UniProt P07948). In words: Inhibition of LYN at 10 uM. A digest of the protocol:
as §2

The target of assay [38] is Tyrosine-protein kinase SYK (Homo sapiens) (UniProt P43405). Nature of the assay: Inhibition of SYK at 10 uM.
Assay [39] concerns the target MAP kinase-activated protein kinase 2 (Homo sapiens) (UniProt P49137). Nature of the assay: Inhibition of MAPKAPK2 at 10 uM. A digest of the protocol: as §2
The nature of assay [40]: Inhibition of PKGalpha at 10 uM.
Assay [41] in a line: Inhibition of AMPK at 10 uM.
For assay [42], the target named is Serine/threonine-protein kinase Sgk1 (Homo sapiens, UniProt O00141). Nature of the assay: Inhibition of SGK1. A digest of the protocol:
as §2

For assay [43], the target named is Tyrosine-protein kinase Fyn (Homo sapiens) (UniProt P06241). In words: Inhibition of FYN at 10 uM. An outline of the steps:
as §2

The target in assay [44] is MAP/microtubule affinity-regulating kinase 3 (Homo sapiens) (UniProt P27448). In words: Inhibition of c-TAK1 at 10 uM. An outline of the steps: as §2
Assay [45] has as its target Insulin-like growth factor 1 receptor (Homo sapiens) (UniProt P08069). In words: Inhibition of IGF1R at 10 uM.
For assay [46], the target named is Serine/threonine-protein kinase Chk2 (Homo sapiens) (UniProt O96017). In words: Inhibition of CHK2 at 10 uM. A digest of the protocol:
as §2

Assay [47] has as its target Proto-oncogene tyrosine-protein kinase Src (Homo sapiens) (UniProt P12931). Nature of the assay: Inhibition of SRC at 10 uM.
Assay [48] concerns the target Interleukin-1 receptor-associated kinase 4 (Homo sapiens) (UniProt Q9NWZ3). Nature of the assay: Inhibition of IRAK4 at 10 uM. An outline of the steps: as §2
The target in assay [49] is MAP kinase-activated protein kinase 5 (Homo sapiens) (UniProt Q8IW41). In words: Inhibition of PRAK at 10 uM. An outline of the steps: as §2
In assay [50] the target is Serine/threonine-protein kinase 3 (Homo sapiens) (UniProt Q13188). In words: Inhibition of MST2 at 10 uM. A digest of the protocol:
as §2

Assay [51] has as its target RAF proto-oncogene serine/threonine-protein kinase (Homo sapiens) (UniProt P04049). In words: Inhibition of c-Raf at 10 uM.
Assay [52] concerns the target Casein kinase I isoform delta (Homo sapiens, UniProt P48730). Nature of the assay: Inhibition of CK1delta. An outline of the steps:
as §2

Chain of Mitogen-activated protein kinase kinase kinase kinase 4 (Homo sapiens) (O95819 2-1239 limits assumed): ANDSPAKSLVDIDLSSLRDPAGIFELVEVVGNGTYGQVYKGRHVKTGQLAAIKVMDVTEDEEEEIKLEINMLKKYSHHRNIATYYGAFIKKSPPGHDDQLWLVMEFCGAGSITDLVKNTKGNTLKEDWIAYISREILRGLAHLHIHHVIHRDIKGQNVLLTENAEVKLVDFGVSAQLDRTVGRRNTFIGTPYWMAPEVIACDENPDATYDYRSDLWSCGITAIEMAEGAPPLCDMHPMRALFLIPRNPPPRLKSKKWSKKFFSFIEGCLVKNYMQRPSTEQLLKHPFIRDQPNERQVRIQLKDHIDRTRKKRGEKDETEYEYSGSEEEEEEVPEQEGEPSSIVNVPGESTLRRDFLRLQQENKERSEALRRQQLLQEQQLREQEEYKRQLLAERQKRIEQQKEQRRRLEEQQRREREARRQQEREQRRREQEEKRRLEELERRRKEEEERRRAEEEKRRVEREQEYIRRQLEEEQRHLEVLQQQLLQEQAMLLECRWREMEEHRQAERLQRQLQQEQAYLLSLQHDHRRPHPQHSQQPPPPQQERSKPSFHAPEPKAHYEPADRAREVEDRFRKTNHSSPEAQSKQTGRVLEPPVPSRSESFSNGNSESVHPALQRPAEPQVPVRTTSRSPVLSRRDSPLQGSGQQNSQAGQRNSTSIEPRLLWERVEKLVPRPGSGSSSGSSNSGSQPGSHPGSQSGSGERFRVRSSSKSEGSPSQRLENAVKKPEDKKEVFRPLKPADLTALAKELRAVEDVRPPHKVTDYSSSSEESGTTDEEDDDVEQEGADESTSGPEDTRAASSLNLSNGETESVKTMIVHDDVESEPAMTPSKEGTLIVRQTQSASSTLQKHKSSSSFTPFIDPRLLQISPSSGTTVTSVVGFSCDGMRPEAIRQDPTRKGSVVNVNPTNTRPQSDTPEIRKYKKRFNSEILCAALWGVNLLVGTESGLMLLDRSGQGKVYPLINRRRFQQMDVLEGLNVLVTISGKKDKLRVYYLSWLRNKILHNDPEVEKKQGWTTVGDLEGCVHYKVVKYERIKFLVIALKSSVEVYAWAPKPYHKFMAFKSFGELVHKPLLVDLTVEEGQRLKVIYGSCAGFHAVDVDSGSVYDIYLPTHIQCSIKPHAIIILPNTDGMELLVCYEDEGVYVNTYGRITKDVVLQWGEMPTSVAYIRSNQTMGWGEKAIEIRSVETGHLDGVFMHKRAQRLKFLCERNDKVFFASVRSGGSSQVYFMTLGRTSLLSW
Chain of RAF proto-oncogene serine/threonine-protein kinase (Homo sapiens) (P04049 whole entry, canonical isoform): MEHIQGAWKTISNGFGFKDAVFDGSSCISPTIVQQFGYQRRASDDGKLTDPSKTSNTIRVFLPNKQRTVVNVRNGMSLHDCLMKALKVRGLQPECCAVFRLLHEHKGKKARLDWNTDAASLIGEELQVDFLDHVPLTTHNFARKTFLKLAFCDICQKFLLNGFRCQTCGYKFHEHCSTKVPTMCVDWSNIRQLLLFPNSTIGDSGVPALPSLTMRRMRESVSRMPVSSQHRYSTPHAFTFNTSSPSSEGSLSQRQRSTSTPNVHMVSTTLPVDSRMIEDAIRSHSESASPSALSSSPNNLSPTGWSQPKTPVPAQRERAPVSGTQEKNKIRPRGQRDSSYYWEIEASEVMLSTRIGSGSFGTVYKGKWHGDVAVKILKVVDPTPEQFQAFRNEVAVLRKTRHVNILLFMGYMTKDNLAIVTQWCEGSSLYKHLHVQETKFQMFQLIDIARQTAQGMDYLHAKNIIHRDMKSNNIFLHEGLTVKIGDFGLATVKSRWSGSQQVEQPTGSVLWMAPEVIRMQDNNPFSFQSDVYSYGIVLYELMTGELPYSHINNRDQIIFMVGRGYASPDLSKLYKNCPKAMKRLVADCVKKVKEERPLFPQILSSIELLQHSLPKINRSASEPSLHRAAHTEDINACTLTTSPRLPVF
Chain of Tyrosine-protein kinase Fyn (Homo sapiens) (P06241 2-537 limits assumed): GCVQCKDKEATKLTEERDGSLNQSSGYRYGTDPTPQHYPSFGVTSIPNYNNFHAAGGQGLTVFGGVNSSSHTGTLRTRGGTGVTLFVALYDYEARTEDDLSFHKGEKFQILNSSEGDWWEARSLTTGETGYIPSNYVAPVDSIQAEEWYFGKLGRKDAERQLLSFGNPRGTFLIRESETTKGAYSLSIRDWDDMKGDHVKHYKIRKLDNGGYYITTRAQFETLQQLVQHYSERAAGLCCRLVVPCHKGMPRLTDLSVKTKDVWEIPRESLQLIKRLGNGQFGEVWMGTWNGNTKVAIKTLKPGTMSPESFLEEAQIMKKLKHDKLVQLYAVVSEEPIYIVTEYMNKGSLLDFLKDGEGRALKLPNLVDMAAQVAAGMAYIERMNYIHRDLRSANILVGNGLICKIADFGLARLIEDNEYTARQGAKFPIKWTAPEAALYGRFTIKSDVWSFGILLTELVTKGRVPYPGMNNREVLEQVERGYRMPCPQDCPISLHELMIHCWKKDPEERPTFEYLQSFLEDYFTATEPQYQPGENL
Chain of Receptor-type tyrosine-protein kinase FLT3 (Homo sapiens) (P36888 whole entry): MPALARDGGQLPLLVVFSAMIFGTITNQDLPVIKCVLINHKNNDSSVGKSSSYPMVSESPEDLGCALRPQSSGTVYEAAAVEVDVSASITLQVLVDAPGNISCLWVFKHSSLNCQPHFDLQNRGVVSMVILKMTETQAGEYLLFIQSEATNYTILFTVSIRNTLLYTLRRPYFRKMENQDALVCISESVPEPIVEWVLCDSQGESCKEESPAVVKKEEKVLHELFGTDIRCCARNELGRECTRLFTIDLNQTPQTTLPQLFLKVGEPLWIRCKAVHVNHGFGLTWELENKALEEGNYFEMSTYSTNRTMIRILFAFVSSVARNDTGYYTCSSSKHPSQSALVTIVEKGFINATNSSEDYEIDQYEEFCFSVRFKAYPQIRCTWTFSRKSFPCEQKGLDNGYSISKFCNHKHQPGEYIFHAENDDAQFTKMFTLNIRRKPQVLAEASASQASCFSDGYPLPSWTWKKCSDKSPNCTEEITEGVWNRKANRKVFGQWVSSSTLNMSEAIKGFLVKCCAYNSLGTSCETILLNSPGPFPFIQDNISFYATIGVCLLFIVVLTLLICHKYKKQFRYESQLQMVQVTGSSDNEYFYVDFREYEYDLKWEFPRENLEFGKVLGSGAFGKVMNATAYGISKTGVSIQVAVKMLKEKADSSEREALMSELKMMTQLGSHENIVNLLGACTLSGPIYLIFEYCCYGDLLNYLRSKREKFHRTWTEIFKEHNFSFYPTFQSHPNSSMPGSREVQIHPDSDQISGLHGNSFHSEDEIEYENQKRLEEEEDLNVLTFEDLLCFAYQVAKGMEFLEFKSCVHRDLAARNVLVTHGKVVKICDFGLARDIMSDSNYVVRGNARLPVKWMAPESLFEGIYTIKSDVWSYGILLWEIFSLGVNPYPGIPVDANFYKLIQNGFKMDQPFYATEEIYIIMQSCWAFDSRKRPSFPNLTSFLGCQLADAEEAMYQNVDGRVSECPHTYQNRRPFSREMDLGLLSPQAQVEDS
Chain of Proto-oncogene tyrosine-protein kinase Src (Homo sapiens) (P12931 2-536 limits assumed): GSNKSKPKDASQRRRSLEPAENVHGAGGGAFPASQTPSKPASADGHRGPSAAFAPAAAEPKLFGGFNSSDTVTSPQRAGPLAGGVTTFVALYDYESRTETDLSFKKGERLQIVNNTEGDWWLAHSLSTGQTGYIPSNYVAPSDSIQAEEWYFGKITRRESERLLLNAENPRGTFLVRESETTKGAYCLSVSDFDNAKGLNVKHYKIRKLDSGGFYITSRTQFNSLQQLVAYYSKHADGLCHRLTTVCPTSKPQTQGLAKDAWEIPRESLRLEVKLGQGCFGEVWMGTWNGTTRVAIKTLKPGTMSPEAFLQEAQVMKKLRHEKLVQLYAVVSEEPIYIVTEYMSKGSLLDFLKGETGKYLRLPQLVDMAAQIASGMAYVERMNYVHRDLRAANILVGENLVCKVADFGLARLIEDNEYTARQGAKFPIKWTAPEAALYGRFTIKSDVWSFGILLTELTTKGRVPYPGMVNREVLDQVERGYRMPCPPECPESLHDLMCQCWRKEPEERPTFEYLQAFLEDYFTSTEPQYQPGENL
Chain of RAC-beta serine/threonine-protein kinase (Homo sapiens) (P31751 whole entry): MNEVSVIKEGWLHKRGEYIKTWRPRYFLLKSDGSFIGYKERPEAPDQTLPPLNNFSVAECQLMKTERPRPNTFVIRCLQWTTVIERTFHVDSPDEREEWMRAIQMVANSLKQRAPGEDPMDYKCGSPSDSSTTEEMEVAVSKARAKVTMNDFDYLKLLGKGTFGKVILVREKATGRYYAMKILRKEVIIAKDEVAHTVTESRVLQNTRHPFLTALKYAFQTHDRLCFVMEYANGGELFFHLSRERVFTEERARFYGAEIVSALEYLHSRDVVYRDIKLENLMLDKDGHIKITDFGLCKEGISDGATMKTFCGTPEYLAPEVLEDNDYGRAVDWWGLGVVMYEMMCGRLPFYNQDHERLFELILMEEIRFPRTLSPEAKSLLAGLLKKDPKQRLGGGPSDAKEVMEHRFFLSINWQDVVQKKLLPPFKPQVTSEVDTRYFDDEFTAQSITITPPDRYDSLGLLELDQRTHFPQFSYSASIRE

For `O=C1OC(c2cccc(Cl)c2[N+](=O)[O-])=N/C1=C\c1cccnc1`, the values for the inhibition in assay [1] and in [2] were 58% and 3%, respectively.
Regarding `O=C1OC(/C=C/c2ccccc2)=NC/1=C\c1cccnc1`, the inhibition result in assay [3], in [4], in assay [5], in assay [6], in assay [7] and in assay [13] was “inactive” in each case. Moreover, the inhibition entry in [15], in assay [16], in assay [17], in assay [18], in [19] and in [20] was “inactive” in each case. Further, the inhibition result in [21], in [22], in assay [23], in assay [24], in [25] and in [26] was “inactive” throughout. The inhibition entry in assay [27], in assay [28], in [29], in assay [30], in [31] and in assay [33] was “inactive” each time. The inhibition result in assay [34], in assay [35], in assay [36], in assay [37], in assay [38] and in [39] was “inactive” each time. Also, the inhibition result in assay [40], in [41], in assay [43], in assay [44], in assay [45] and in [46] was “inactive” throughout. In addition, the inhibition result in assay [47], in [48], in [49], in assay [50] and in assay [51] was “inactive” in each case. Also, the inhibition in assay [1] was found to be 58%; in assay [2], 3%. Also, the IC50 in assay [8] was above 10 µM; in [9], above 10 µM; in [10], below 1 µM; in assay [11] it was above 10 µM; in assay [12] it was below 10 µM; in [14] it was below 1 µM. Also, the IC50 in assay [32], in [42] and in assay [52] was above 10 µM each time.
Consider `Cc1cccc2c(C(=O)O)cc(-c3ccncc3)nc12`, for which the inhibition amounted to 72% in [1] and 2% in assay [2].
With `O=C1OC(C23CC4CC(CC(C4)C2)C3)=N/C1=C\c1cccnc1`, the inhibition in assay [1] came out at 58%; in assay [2], 3%.
The matching figures for `O=C1OC(c2ccccc2)=N/C1=C\c1cccnc1`: 84% and 71%.
For `Cc1ccc2nc(-c3ccncc3)cc(C(=O)O)c2c1`, in that order: 58% and 3%.
On to `Cc1ccccc1C1=N/C(=C\c2cccnc2)C(=O)O1`, for which the inhibition came to 58% in assay [1] and 3% in assay [2].
The matching figures for `Cc1c(O)ccc2c(CN3CCN(C)CC3)cc(=O)oc12`: 54% and 12%.
